Publication PMC3594138 (Bioorganic & medicinal chemistry letters, 2013)
Read-outs that look alike come from different tables or passages of the source.

Assays:
isolated rat heart = details: uptake-2 blocked pharmacologically; cited from earlier work
[1] = Biodistribution studies in rats; type: in vivo, rat; details: t = 30 min after intravenous injection, n = 5, mean ± SD
How it was run: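 Rats received the fluorine-18 labelled test compound by intravenous injection. Tissue radioactivity was determined 30 min later and expressed as % injected dose/g, with n = 5 each.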

[2] = MicroPET imaging study in rhesus macaque; type: in vivo, rhesus macaque monkey; details: PET
[3] = rats, t = 30 min, n = 5, mean ± SD; cited from earlier work

Row | Molecule | Neuronal uptake rate Kup (isolated rat heart) [ml/min/g wet] | Major Clearance T1/2 (isolated rat heart) [h] | Tissue concentration, adrenal medulla [3] [% injected dose/g] | Tissue concentration, blood [3] [% injected dose/g] | Tissue concentration, liver [3] [% injected dose/g] | Tissue concentration, lung [3] [% injected dose/g] | Tissue concentration, spleen [3] [% injected dose/g] | other results
1 | [^11C]-(−)-m-hydroxyephedrine [[^11C]HED] | 2.7 ± 0.4 |  |  |  |  |  |  | 
2 | N=C(N)NCc1cccc([123I])c1 [[^123I]MIBG, [^123I]-m-iodobenzylguanidine] |  | 3.5 ± 1.8 |  |  |  |  |  | 
3 | N=C(N)NCc1ccc([18F])cc1 [[^18F]PFBG, p-[^18F]fluorobenzylguanidine] |  | 0.53 ± 0.06 |  |  |  |  |  | 
4 | N=C(N)NCCc1ccc([18F])c(O)c1 [[^18F]4F-MHPG, [^18F]4-fluoro-m-hydroxyphenethylguanidine] |  |  |  |  |  |  |  | Tissue concentration, adrenal medulla [1]: 0.54 ± 0.08 % injected dose/g; Tissue concentration, blood [1]: 0.07 ± 0.01 % injected dose/g; Tissue concentration, left ventricle [1]: 1.45 ± 0.13 % injected dose/g; Tissue concentration, liver [1]: 1.14 ± 0.16 % injected dose/g; Tissue concentration, lung [1]: 0.43 ± 0.08 % injected dose/g; Tissue concentration, spleen [1]: 0.56 ± 0.10 % injected dose/g; Retention of the tracer in the lungs [2]: essentially no retention; Uptake in the liver relative to cardiac uptake [2]: a little lower than the cardiac uptake; Activity in the vertebrae of the spine (in vivo defluorination) ([2]; sagittal images): little or no activity
5 | N=[11C](N)NCCc1ccc(F)c(O)c1 [[^11C]4F-MHPG, [^11C]4-fluoro-m-hydroxyphenethylguanidine] | 0.72 | > 73 | 0.56 ± 0.21 | 0.08 ± 0.01 | 1.22 ± 0.18 | 0.56 ± 0.15 | 0.52 ± 0.10 | Tissue concentration, left ventricle [3]: 1.77 ± 0.27 % injected dose/g
6 | NC(N)=NCc1cccc([125I])c1 [[^125I]MIBG] |  |  | 1.53 ± 0.08 | 0.10 ± 0.01 | 1.19 ± 0.06 | 2.31 ± 0.19 | 0.85 ± 0.06 | 
